Molecules are shown by their SMILES. Screen size: about 24,000 compounds; fewer than 10 were called active. Cut-off read from the data, not from the text of the source: active = caspase activation above about 5.9%; inconclusive = no clear call, values can overlap the other calls; inactive = below about 2.2%. The list is a sample of the results.

This experiment in a line: Bcl2-A1 antagonists releasing BIM, apoptosis – cell-based, luminescence, HTS, two replicates, primary screen (AID 2465). To be noted: MEF A1-2A-BIM cells, caspase-Glo luminescence, 3 h; hits give high values; percent of clofoctol response, DMSO zero; concentration not given here. The essentials:
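System: mouse embryonic fibroblasts co-expressing A1 and BIM (A1-2A-BIM), primed for A1 dependence; amount: 2500 cells/well; doses: 50 nL pinned compound; schedule: cells settled overnight, compound exposure 3 h at 37 °C, 5% CO2; detection: Caspase-Glo 3/7 luminescence, 1 h at room temperature; read-out: Caspase-3/7 activation, seen as rise in luminescence signal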
On to `C[C@@H]1CCCCO[C@H](CN(C)Cc2ccc(C(F)(F)F)cc2)[C@@H](C)CN([C@@H](C)CO)C(=O)c2cc(NC(=O)c3ccncc3)ccc2O1`, for which the caspase activation was -0.085% (inactive).

Regarding `C[C@@H]1CCCCO[C@@H](CN(C)S(=O)(=O)c2ccc(F)cc2)[C@@H](C)CN([C@@H](C)CO)C(=O)c2cc(NC(=O)Nc3ccc4c(c3)OCO4)ccc2O1`, the caspase activation is -0.312% (inactive).

With `C[C@H]1CN([C@@H](C)CO)C(=O)Cc2cc(NC(=O)Cn3cnnn3)ccc2O[C@H]1CN(C)CC1CC1`, the caspase activation is -0.754% (inactive).

As to `Cc1ccc(S(=O)(=O)N(C)C[C@H]2OCCCC[C@H](C)Oc3ccc(N(C)C)cc3C(=O)N([C@H](C)CO)C[C@@H]2C)cc1`, the caspase activation is 0.228% (inactive).

For `C[C@@H]1CN([C@H](C)CO)C(=O)c2cc(NS(=O)(=O)c3ccccc3)ccc2O[C@H]1CN(C)S(=O)(=O)c1cccs1`, the caspase activation was -0.323% (inactive).

For the molecule `COc1ccc(S(=O)(=O)Nc2ccc3c(c2)C(=O)N([C@H](C)CO)C[C@@H](C)[C@@H](CN(C)CC2CCCCC2)O3)cc1`, the caspase activation was -0.24% (inactive).

As to `CC(C)NC(=O)N(C)C[C@@H]1Oc2ccc(NC(=O)Cn3cnnn3)cc2CC(=O)N([C@H](C)CO)C[C@H]1C`, the caspase activation is 1.87% (inactive).

For the molecule `COc1cc(OC)c(/C=N/NC(=O)CCCCCCC(=O)Nc2ccccc2O)c(OC)c1`, the caspase activation is -0.41% (inactive).

As to `C[C@@H]1CCCCO[C@@H](CN(C)Cc2ccncc2)[C@@H](C)CN([C@H](C)CO)C(=O)c2cc(NS(=O)(=O)c3cccs3)ccc2O1`, the caspase activation is -0.367% (inactive).

Regarding `C[C@@H]1CN([C@H](C)CO)C(=O)Cc2cc(NC(=O)Nc3ccc4c(c3)OCO4)ccc2O[C@H]1CN(C)Cc1ccc(C(F)(F)F)cc1`, the caspase activation was 1.47% (inactive).

In the case of `COc1ccc(S(=O)(=O)N(C)C[C@@H]2OCCCC[C@H](C)Oc3ccc(NC(=O)Nc4ccccc4)cc3C(=O)N([C@@H](C)CO)C[C@H]2C)cc1`, the caspase activation is 0.213% (inactive).

Consider `C[C@@H]1CN([C@@H](C)CO)C(=O)CCCn2nncc2CO[C@H]1CN(C)C(=O)CCCN(C)C`, for which the caspase activation is -0.0755% (inactive).

For `COc1ccc(NC(=O)Nc2ccc3c(c2)C(=O)N([C@@H](C)CO)C[C@@H](C)[C@@H](CN(C)S(=O)(=O)c2ccc(C)cc2)OCCCC[C@H](C)O3)cc1`, the caspase activation is -0.213% (inactive).

For the molecule `COc1ccc(S(=O)(=O)Nc2ccc3c(c2)CC(=O)N([C@@H](C)CO)C[C@H](C)[C@@H](CN(C)Cc2ccc(C(=O)O)cc2)O3)cc1`, the caspase activation is 1% (inactive).

Turning to `C[C@H](CO)N1C[C@H](C)[C@@H](CN(C)Cc2ccc(-c3ccccc3)cc2)Oc2ccc(NC(=O)CCCN(C)C)cc2CC1=O`, the caspase activation was 0.389% (inactive).

Consider `C[C@@H]1CCCCO[C@@H](CN(C)C(=O)C2CCCCC2)[C@H](C)CN([C@H](C)CO)C(=O)c2cc(NC(=O)CCC(F)(F)F)ccc2O1`, for which the caspase activation is -0.546% (inactive).

As for `COc1ccc(S(=O)(=O)N(C)C[C@@H]2Oc3ccc(NC(=O)C4CC4)cc3CC(=O)N([C@@H](C)CO)C[C@H]2C)cc1`, the caspase activation was -0.0568% (inactive).

For the molecule `C[C@@H]1CN([C@H](C)CO)C(=O)c2cc(NC(=O)NC3CCCCC3)ccc2O[C@@H](C)CCCCO[C@H]1CN(C)C(=O)Nc1ccccc1`, the caspase activation was -0.462% (inactive).

In the case of `C[C@H](CO)N1C[C@H](C)[C@@H](CN(C)Cc2ccc(C(=O)O)cc2)OCCCC[C@H](C)Oc2ccc(NC(=O)c3ccccc3)cc2C1=O`, the caspase activation is -0.0294% (inactive).

In the case of `Cc1noc(C)c1NC(=O)Nc1ccc2c(c1)CC(=O)N([C@@H](C)CO)C[C@@H](C)[C@H](CN(C)C(=O)NC1CCCCC1)O2`, the caspase activation is -0.291% (inactive).

Turning to `Cc1ccc(S(=O)(=O)Nc2ccc3c(c2)C(=O)N([C@@H](C)CO)C[C@@H](C)[C@@H](CN(C)Cc2ccc(C(F)(F)F)cc2)OCCCC[C@@H](C)O3)cc1`, the caspase activation is 0.898% (inactive).

Turning to `CNC[C@H]1OCCCC[C@H](C)Oc2ccc(NS(=O)(=O)c3ccc(Cl)cc3)cc2C(=O)N([C@@H](C)CO)C[C@@H]1C`, the caspase activation was -0.41% (inactive).

`COc1ccc(NC(=O)N(C)C[C@@H]2Oc3ccc(NC(=O)CCN4CCOCC4)cc3C(=O)N([C@@H](C)CO)C[C@H]2C)cc1`: the caspase activation was 0.238% (inactive).

Regarding `C[C@@H]1CCCCO[C@H](CN(C)Cc2ccccc2)[C@H](C)CN([C@H](C)CO)C(=O)c2cc(NS(=O)(=O)c3ccc(Cl)cc3)ccc2O1`, the caspase activation is -0.0813% (inactive).

In the case of `C[C@H](CO)N1C[C@H](C)[C@H](CN(C)S(=O)(=O)c2ccccc2)Oc2c(NC(=O)CCCCCC(=O)Nc3ccccc3N)cccc2C1=O`, the caspase activation was -0.28% (inactive).

For the molecule `C[C@H](CO)N1C[C@H](C)[C@H](CN(C)S(C)(=O)=O)Oc2ccc(NC(=O)c3ccncc3)cc2CC1=O`, the caspase activation was -0.8% (inactive).

On to `C[C@H]1CN([C@@H](C)CO)C(=O)CCCn2cc(nn2)CO[C@H]1CN(C)C(=O)Nc1cccc(C(F)(F)F)c1`, for which the caspase activation was -0.271% (inactive).

`COc1ccc(NC(=O)Nc2ccc3c(c2)C(=O)N([C@@H](C)CO)C[C@H](C)[C@@H](CN(C)C(=O)Nc2cccc4ccccc24)OCCCC[C@@H](C)O3)cc1`: the caspase activation is 0.279% (inactive).

`C[C@H](CO)N1C[C@H](C)[C@@H](CN(C)S(=O)(=O)c2ccccc2)Oc2ccc(NC(=O)Nc3ccc(F)cc3)cc2CC1=O`: the caspase activation is -0.112% (inactive).

`C[C@@H]1CN([C@H](C)CO)C(=O)c2cc(NC(=O)C3CCCCC3)ccc2O[C@H]1CN(C)C(=O)Nc1ccccc1`: the caspase activation was -0.382% (inactive).

Consider `C[C@H]1CN([C@@H](C)CO)C(=O)CCCn2cc(nn2)CO[C@@H]1CN(C)C(=O)Nc1ccccc1`, for which the caspase activation is 0.231% (inactive).

For `COc1ccc(NC(=O)N(C)C[C@@H]2Oc3ccc(NS(=O)(=O)c4ccc(Cl)cc4)cc3C(=O)N([C@H](C)CO)C[C@@H]2C)cc1`, the caspase activation is 0.258% (inactive).

For `C[C@@H]1CN([C@@H](C)CO)C(=O)CCCn2cc(nn2)CO[C@@H]1CN(C)Cc1ccccc1C(=O)O`, the caspase activation is 0.264% (inactive).

With `O=C(CCCCC(=O)N/N=C/c1ccc[nH]1)NO`, the caspase activation was -0.0327% (inactive).

Consider `COc1ccc(NC(=O)N(C)C[C@H]2OCCCC[C@@H](C)Oc3ccc(NS(=O)(=O)c4ccc(F)cc4)cc3C(=O)N([C@@H](C)CO)C[C@@H]2C)cc1`, for which the caspase activation was -0.991% (inactive).

(Values after PubChem BioAssay AID2465 (Broad Institute, 2010).)
